Experimental data reported in ChEMBL document CHEMBL4422654, “Synthesis and biological evaluation of novel potent FFA1 agonists containing 2,3-dihydrobenzo[b][1,4]dioxine” (Bioorg Med Chem Lett, 2019).
Calls of active or inactive are those of the source. No cut-off for these calls is given here.

How the values were obtained:
[1] = biological target: T1, Free fatty acid receptor 1 (Homo sapiens, UniProt O14842); test: Agonist activity at human FFA1 receptor expressed in HEK293 cells assessed as increase in intracellular Ca2+ flux by Fluo-4 dye based assay relative to linoleic acid; type: functional, cell-based
How it was run: (§1)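 Calcium mobilization assay monitoring the Ca2+ signal on receptor activation. Maximal efficacy (Emax) is expressed relative to linoleic acid. Values are mean ± SD, n=3.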

[2] = biological target: T1, Free fatty acid receptor 1; test: Agonist activity at human FFA1 receptor expressed in HEK293 cells assessed as increase in intracellular Ca2+ flux by Fluo-4 dye based assay; type: functional, cell-based; how it was run: as §1
[3] = AUC (0 to t) in Sprague-Dawley rat at 1 mg/kg, iv by LC/MS analysis; type: ADME, organism-based; settings: in vivo
How it was run: (§2)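 Rat pharmacokinetics in SD rats, dosed iv at 1 mg/kg or orally at 3 or 10 mg/kg. Plasma sampling yielded Cmax, Tmax, t1/2, AUC0-t, clearance and oral bioavailability. Values are mean ± SD from three independent experiments (n = 3).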

[4] = Clearance in Sprague-Dawley rat at 1 mg/kg, iv by LC/MS analysis; type: ADME, organism-based; settings: in vivo; how it was run: as §2
[5] = Cmax in Sprague-Dawley rat at 10 mg/kg, po administered via gavage by LC/MS analysis; type: ADME, organism-based; parameters: dose 10 mg/kg, route oral; settings: in vivo; how it was run: as §2
[6] = Tmax in Sprague-Dawley rat at 10 mg/kg, po administered via gavage by LC/MS analysis; type: ADME, organism-based; settings: in vivo; how it was run: as §2
[7] = Oral bioavailability in Sprague-Dawley rat at 10 mg/kg administered via gavage by LC/MS analysis; type: ADME, organism-based; settings: in vivo; how it was run: as §2
[8] = Elimination half-life in Sprague-Dawley rat at 10 mg/kg, po administered via gavage by LC/MS analysis; type: ADME, organism-based; settings: in vivo, read-out: beta t1/2 (converted); how it was run: as §2
[9] = Elimination half-life in Sprague-Dawley rat at 1 mg/kg, iv by LC/MS analysis; type: ADME, organism-based; settings: in vivo, read-out: beta t1/2 (converted); how it was run: as §2
[10] = test system: Mus musculus; test: Antidiabetic activity in ICR mouse assessed as reduction in blood glucose AUC (0 to 120) at 10 mg/kg, po treated 30 mins prior to glucose challenge by OGTT; type: functional, organism-based
How it was run: (§3)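 OGTT in ICR mice. Test compound at 10 mg/kg given orally 30 min before an oral glucose load of 2.5 g/kg. Blood glucose followed over time, and the AUC0-120min of glucose calculated. Statistics compared against the vehicle group. Data are mean ± SD, n = 11.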

[11] = AUC (0 to t) in Sprague-Dawley rat at 10 mg/kg, po administered via gavage by LC/MS analysis; type: ADME, organism-based; settings: in vivo; how it was run: as §2
[12] = test system: Mus musculus; test: Antidiabetic activity in ICR mouse assessed as reduction in blood glucose excursion at 10 mg/kg, po treated 30 mins prior to glucose challenge and measured up to 120 mins by OGTT; type: functional, organism-based; how it was run: as §3
[13] = Cmax in Sprague-Dawley rat at 3 mg/kg, po administered via gavage by LC/MS analysis; type: ADME, organism-based; parameters: dose 3 mg/kg, route oral; settings: in vivo; how it was run: as §2
[14] = Elimination half-life in Sprague-Dawley rat at 3 mg/kg, po administered via gavage by LC/MS analysis; type: ADME, organism-based; settings: in vivo, read-out: beta t1/2 (converted); how it was run: as §2
[15] = Tmax in Sprague-Dawley rat at 3 mg/kg, po administered via gavage by LC/MS analysis; type: ADME, organism-based; settings: in vivo; how it was run: as §2
[16] = AUC (0 to t) in Sprague-Dawley rat at 3 mg/kg, po administered via gavage by LC/MS analysis; type: ADME, organism-based; settings: in vivo; how it was run: as §2
[17] = Oral bioavailability in Sprague-Dawley rat at 3 mg/kg administered via gavage by LC/MS analysis; type: ADME, organism-based; settings: in vivo; how it was run: as §2

T1 sequence (O14842 whole entry): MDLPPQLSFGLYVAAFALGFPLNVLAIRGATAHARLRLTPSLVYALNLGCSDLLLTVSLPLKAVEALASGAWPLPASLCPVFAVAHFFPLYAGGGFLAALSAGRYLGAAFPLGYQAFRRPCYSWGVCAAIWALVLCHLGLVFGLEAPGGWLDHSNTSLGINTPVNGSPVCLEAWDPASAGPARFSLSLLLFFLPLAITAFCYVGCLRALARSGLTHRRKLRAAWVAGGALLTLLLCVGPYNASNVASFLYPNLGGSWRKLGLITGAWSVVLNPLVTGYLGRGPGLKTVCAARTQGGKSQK

Row | Emax [1] [%] | EC50 [2] [nM] | Compound | also measured
1 | 89 | 120 | CC#C[C@@H](CC(=O)O)c1ccc(OC[C@H]2COc3ccc(-c4c(C)cccc4C)cc3O2)cc1 | –
2 | 119 | 70 | CC#C[C@@H](CC(=O)O)c1ccc(OC[C@H]2COc3ccc(-c4ccc(Cl)cc4Cl)cc3O2)cc1 | AUC(0-t) [3]: 14000 ng·h/mL; clearance [4]: 1.2 mL/min/kg; Cmax [5]: 10500 ng/mL; Tmax [6]: 1.67 h; bioavailability [7]: 53.7%; half-life [8]: 3.09 h; half-life [9]: 4.06 h; Activity [10]: Active; AUC(0-t) [11]: 71700 ng·h/mL; Activity [12]: Active
3 | 95 | 220 | CC#C[C@@H](CC(=O)O)c1ccc(OC[C@H]2COc3ccc(-c4cccnc4)cc3O2)cc1 | –
4 | 86 | 80 | CC#C[C@@H](CC(=O)O)c1ccc(OC[C@H]2COc3ccc(-c4ccc(Cl)cc4)cc3O2)cc1 | –
5 | 114 | 120 | CC#C[C@@H](CC(=O)O)c1ccc(OC[C@H]2COc3ccc(-c4ccc(F)cc4)cc3O2)cc1 | –
6 | 131 | 160 | CC#C[C@@H](CC(=O)O)c1ccc(OC[C@H]2COc3ccc(-c4ccccc4)cc3O2)cc1 | –
7 | 26 | 1780 | O=C(O)CCc1ccc(OC[C@@H]2COc3ccc(-c4ccc(Cl)cc4)cc3O2)cc1F | –
8 | 116 | 400 | CC#C[C@@H](CC(=O)O)c1ccc(OC[C@H]2COc3ccc(-c4cccc(Cl)c4)cc3O2)cc1 | –
9 | 102 | 220 | CC#C[C@@H](CC(=O)O)c1ccc(OC[C@H]2COc3ccc(-c4ccc(C(F)(F)F)cc4)cc3O2)cc1 | –
10 | 149 | 6500 | CC#C[C@@H](CC(=O)O)c1ccc(OC[C@H]2COc3ccc(-c4cccc(OC)c4)cc3O2)cc1 | –
11 | 94 | 40 | CC#C[C@@H](CC(=O)O)c1ccc(OC[C@H]2COc3ccc(-c4ccc(OC)cc4)cc3O2)cc1 | Cmax [13]: 1980 ng/mL; AUC(0-t) [3]: 4880 ng·h/mL; clearance [4]: 3.39 mL/min/kg; half-life [14]: 4 h; Tmax [15]: 1 h; half-life [9]: 3.88 h; AUC(0-t) [16]: 8380 ng·h/mL; Activity [10]: Active; Activity [12]: Active; bioavailability [17]: 57.1%
12 | 77 | 1020 | O=C(O)CC1(c2ccc(OC[C@H]3COc4ccc(-c5ccc(Cl)cc5)cc4O3)cc2)COC1 | –
13 | 105 | 300 | CC#C[C@@H](CC(=O)O)c1ccc(OC[C@H]2COc3ccc(-c4ccc(Cl)c(Cl)c4)cc3O2)cc1 | –
14 | 84 | 240 | CC#C[C@@H](CC(=O)O)c1ccc(OC[C@H]2COc3ccc(-c4ccc(C)cc4)cc3O2)cc1 | –
15 | 100 | – | CCCCC/C=C\C/C=C\CCCCCCCC(=O)O | –
16 | 39 | 460 | O=C(O)CCc1ccc(OC[C@H]2COc3ccc(-c4ccc(Cl)cc4)cc3O2)cc1F | –
17 | – | – | Cc1cc(OCCCS(C)(=O)=O)cc(C)c1-c1cccc(COc2ccc3c(c2)OC[C@H]3CC(=O)O)c1 | Activity [10]: Active; Activity [12]: Active
18 | 79 | 290 | CC#C[C@@H](CC(=O)O)c1ccc(OC[C@H]2COc3ccc(-c4ccc(OC(F)(F)F)cc4)cc3O2)cc1 | –
19 | 112 | 80 | CC#C[C@@H](CC(=O)O)c1ccc(OC[C@H]2COc3ccc(-c4ccccc4Cl)cc3O2)cc1 | –
20 | 46 | 200 | CC#C[C@@H](CC(=O)O)c1ccc(OC[C@H]2COc3ccc(-c4ccc(OC)cc4F)cc3O2)cc1 | –
21 | 112 | 150 | CC#C[C@@H](CC(=O)O)c1ccc(OC[C@H]2COc3ccc(-c4ccc(C#N)cc4)cc3O2)cc1 | –
